These results are taken from ChEMBL document CHEMBL1649388, “Imidazo[2,1-b]thiazole carbohydrate derivatives: Synthesis and antiviral activity against Junin virus, agent of Argentine hemorrhagic fever” (Eur J Med Chem, 2011).

Data set [1] relates to Junin virus. The experiment in a line: Antiviral activity against Junin virus IV4454 infected in african green monkey Vero cells assessed as reduction in virus yield after 48 hrs by plaque assay. As to conditions: Mammarenavirus juninense. Type of data set: functional, organism-based.
A short description of data set [2]: (§1) Cytotoxicity against african green monkey Vero cells after 48 hrs by MTT assay. Type of data set: cell-based, Chlorocebus sabaeus. Conditions: chlorocebus sabaeus, Vero cells. The method, boiled down: (§2)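 Confluent Vero cultures were exposed to a range of compound concentrations, three wells per concentration, for 48 h at 37 °C. Viability was read by MTT at 595 nm. CC₅₀ is the concentration reducing MTT signal by 50% versus untreated controls. Mean of three determinations.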

Data set [3] is described as follows: Selectivity index, ratio of CC50 for african green monkey Vero cells to EC50 for Junin virus IV4454 infected in african green monkey Vero cells. Type of data set: toxicity, cell-based. As to conditions: read-out: Selectivity Index.
In data set [4] the test system is Junin virus. Nature of the data set: Antiviral activity against Junin virus IV4454 infected in african green monkey Vero cells assessed as reduction in virus yield treated for 1.5 hrs before viral infection measured by plaque assay relative to control. The data set is classed as functional, organism-based. As to conditions: Mammarenavirus juninense.
For data set [5], the system named is Junin virus. Nature of the data set: Antiviral activity against Junin virus IV4454 infected in african green monkey Vero cells assessed as reduction in virus yield at 50 to 200 uM treated for 1.5 hrs before viral infection measured by plaque assay relative to control. Type of data set: functional, Mammarenavirus juninense.
A further data set concerns Vero. The description is as §1. Type of data set: cell-based, Chlorocebus sabaeus. As to conditions: Chlorocebus sabaeus, Vero, 48 h. The method, boiled down:
as §2

Regarding `CO[C@@H]1[C@H]2OC(C)(C)O[C@H]2O[C@@H]1C(=O)c1cnc2sc(C(=O)c3ccc(Cl)cc3)cn12`, the concentration giving a half-maximal response (EC50) in the data set with Junin virus [1] worked out at 0.8 µM. Further, the CC50 at 48 h in data set [2] worked out at 371 µM. Besides, in data set [3], the selectivity ratio stood at 464.

Consider `COC1[C@@H](C(=O)c2cnc3sc(C(=O)c4ccc(Br)cc4)cn23)O[C@@H]2OC(C)(C)O[C@H]12` (single isomer, unassigned), for which, in the data set with Junin virus [4], the inhibition result is “Dose-dependent effect”. Further, the “fold change (FC)” value in the data set on Junin virus [5] stood at 15. Further, the concentration giving a half-maximal response (EC50) in the data set with Junin virus [1] is 1.1 µM. The same molecule came in with a half-maximal cytotoxic concentration (CC50) at 48 h in data set [2] of 295 µM. In data set [3], the selectivity ratio was determined as 268.

For the molecule `CO[C@@H]1[C@H]2OC(C)(C)O[C@H]2O[C@@H]1C(=O)c1cn2cc(C(=O)c3ccc(Br)cc3)nc2s1`, the EC50 with Junin virus [1] amounted to 4.3 µM. Further, it took 351 µM to reach half-maximal cytotoxicity in data set [2] (CC50 at 48 h). In addition, in data set [3], the selectivity ratio is 81.6.

Take `CC(=O)O[C@@H]1[C@H]2OC(C)(C)O[C@H]2O[C@@H]1C(=O)c1cnc2sc(C(=O)c3ccccc3)cn12`: the EC50 in the data set on Junin virus [1] was found to be 7.9 µM. In data set [2], the CC50 at 48 h was over 400 µM. The selectivity ratio in data set [3] was over 50.6.

For the molecule `NC(=O)c1ncn([C@@H]2O[C@H](CO)[C@@H](O)[C@H]2O)n1` [RIBAVIRIN], the concentration for a half-maximal effect (EC50) in the data set on Junin virus [1] is 18.5 µM. Also, the IC50 in the data set with Vero was over 400 µM. For the same molecule, the selectivity ratio in data set [3] is over 21.6.

Take `CO[C@@H]1[C@H]2OC(C)(C)O[C@H]2O[C@@H]1C(=O)c1cn2cc(C(=O)c3ccc(Cl)cc3)nc2s1`: in the data set on Junin virus [1], the half-maximal effective concentration (EC50) was determined as 11.9 µM. Also, the CC50 at 48 h in data set [2] was over 400 µM. Also, the selectivity ratio in data set [3] is over 33.6.

Turning to `COC1[C@@H](C(=O)c2cnc3sc(C(=O)c4ccccc4)cn23)O[C@@H]2OC(C)(C)O[C@H]12` (single isomer, unassigned), the EC50 in the data set with Junin virus [1] was 18.5 µM. This molecule registered a CC50 at 48 h in data set [2] of over 400 µM. Further, in data set [3], the selectivity ratio is over 21.6.

In the case of `CO[C@@H]1[C@H]2OC(C)(C)O[C@H]2O[C@@H]1C(=O)c1cn2cc(C(=O)c3ccc(F)cc3)nc2s1`, the EC50 with Junin virus [1] came out at 2.9 µM. In data set [2], this molecule came in with a CC50 at 48 h of over 400 µM. Moreover, in data set [3], the selectivity ratio was over 138.

On to `CC(=O)O[C@@H]1[C@H]2OC(C)(C)O[C@H]2O[C@@H]1C(=O)c1cnc2sc(C(=O)c3ccc(Br)cc3)cn12`, for which the concentration for a half-maximal effect (EC50) in the data set on Junin virus [1] worked out at 5.6 µM. Moreover, the CC50 at 48 h in data set [2] came out at 139 µM. Besides, in data set [3], the selectivity ratio is 24.8.

With `CC(=O)O[C@@H]1[C@H]2OC(C)(C)O[C@H]2O[C@@H]1C(=O)c1cnc2sc(C(=O)c3ccc(Cl)cc3)cn12`, the EC50 in the data set on Junin virus [1] was found to be 7.5 µM. In data set [2], this molecule showed a 50% cytotoxic concentration (CC50) at 48 h of 70 µM. Further, the selectivity ratio in data set [3] stood at 9.3.

Take `CC(=O)O[C@@H]1[C@H]2OC(C)(C)O[C@H]2O[C@@H]1C(=O)c1cnc2sc(C(=O)c3ccc(F)cc3)cn12`: the EC50 with Junin virus [1] is 4.9 µM. Moreover, the CC50 at 48 h in data set [2] was over 400 µM. In data set [3], the selectivity ratio was over 81.6.

Consider `CO[C@@H]1[C@H]2OC(C)(C)O[C@H]2O[C@@H]1C(=O)c1cnc2sc(C(=O)c3ccc(F)cc3)cn12`, for which, in the data set with Junin virus [1], the EC50 worked out at 78.3 µM. Further, in data set [2], the CC50 at 48 h is over 400 µM. Further, the selectivity ratio in data set [3] is over 5.1.

Consider `CO[C@@H]1[C@H]2OC(C)(C)O[C@H]2O[C@@H]1C(=O)c1cn2cc(C(=O)c3ccccc3)nc2s1`, for which the EC50 with Junin virus [1] came to 12.3 µM. For the same molecule, the CC50 at 48 h in data set [2] is over 400 µM. Moreover, the selectivity ratio in data set [3] is over 32.5.
